In ChEMBL document CHEMBL1133793, “Polyamines with N-(3-phenylpropyl) substituents are effective competitive inhibitors of trypanothione reductase and trypanocidal agents” (Bioorg Med Chem Lett, 2001):

Key:
[1] = tested on: Trypanosoma brucei; test: Tested in vitro for trypanocidal activity against a drug sensitive strain of Trypanosoma brucei Lab 110 EATRO; assay type: functional, organism-based
Method in brief: (§1)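 Bloodstream-form trypanosomes were grown in vitro in culture medium containing fetal bovine serum, which the paper notes contains polyamine oxidase. IC50 values in µM.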

[2] = target: Trypanothione reductase (Trypanosoma cruzi, UniProt P28593); test: Tested for binding affinity against trypanothione reductase from Trypanosoma cruzi
Sequence of Trypanothione reductase (P28593 whole entry): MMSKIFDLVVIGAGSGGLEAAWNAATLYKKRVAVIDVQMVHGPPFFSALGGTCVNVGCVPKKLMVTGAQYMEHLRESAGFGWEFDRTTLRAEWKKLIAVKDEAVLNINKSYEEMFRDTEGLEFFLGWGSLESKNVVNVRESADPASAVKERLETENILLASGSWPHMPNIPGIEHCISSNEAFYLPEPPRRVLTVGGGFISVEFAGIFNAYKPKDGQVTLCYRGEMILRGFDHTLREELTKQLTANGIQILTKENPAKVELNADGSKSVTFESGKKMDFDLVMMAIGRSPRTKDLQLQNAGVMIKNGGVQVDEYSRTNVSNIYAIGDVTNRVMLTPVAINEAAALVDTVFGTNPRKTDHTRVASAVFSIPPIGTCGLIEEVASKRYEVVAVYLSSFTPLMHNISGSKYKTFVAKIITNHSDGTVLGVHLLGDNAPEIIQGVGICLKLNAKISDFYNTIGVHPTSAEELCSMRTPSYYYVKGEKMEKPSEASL
Method in brief: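 Recombinant T. cruzi TR purified from glutathione reductase-deficient E. coli SG5 strain. Activity read as NADPH oxidation at 340 nm, 23 °C, in HEPES 100 mM pH 7.25 with EDTA 1 mM, NADPH 0.18 mM and TR 2.2 µg/mL. Velocities taken at five trypanothione levels (15-75 µM) and five inhibitor levels. Km(obs) fitted by Michaelis–Menten; Ki from weighted regression of Km(obs) against [I].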

[3] = tested on: Trypanosoma brucei; test: Tested in vitro for trypanocidal activity against KETRI 269 an uncloned clinical isolate of Trypanosoma brucei. rhodesiense; assay type: functional, organism-based; method in brief: as §1
[4] = tested on: Trypanosoma brucei; test: Tested in vitro for trypanocidal activity against KETRI 243 an uncloned clinical isolate of Trypanosoma brucei. rhodesiense; assay type: functional, organism-based; method in brief: as §1
[5] = tested on: Trypanosoma brucei; test: Tested in vitro for trypanocidal activity against KETRI 243-As-10-3 a pentamidine and melarsoprol resistant clone of Trypanosoma brucei. rhodesiense KETRI 243; assay type: functional, organism-based; method in brief: as §1

| SMILES | IC50 [1] | Ki [2] | IC50 [3] | IC50 [4] | IC50 [5] |
| --- | --- | --- | --- | --- | --- |
| c1ccc(CCCNCCCNCCCCNCCCN(CCCc2ccccc2)CCCc2ccccc2)cc1 | 400 nM | 3620 nM | 270 nM | 160 nM | 530 nM |
| c1ccc(CCCNCCCN(CCCCN(CCCNCCCc2ccccc2)CCCc2ccccc2)CCCc2ccccc2)cc1 | 120 nM | 614 nM | 160 nM | 140 nM | 150 nM |
| NCCCCN(CCCNCCCc1ccccc1)CCCc1ccccc1.NCCCN(CCCCNCCCc1ccccc1)CCCc1ccccc1 | 310 nM | 4670 nM | 380 nM | 530 nM | 570 nM |
| NCCCCN(CCCN)CCCc1ccccc1 |  | 14100 nM |  |  |  |
| NCCCN(CCCCN(CCCN)CCCc1ccccc1)CCCc1ccccc1 | 660 nM |  | 580 nM | 790 nM | 660 nM |
| c1ccc(CCCNCCCCN(CCCNCCCc2ccccc2)CCCc2ccccc2)cc1 | 220 nM | 3500 nM | 540 nM | 360 nM | 460 nM |
| NCCCN(CCCCN(CCCNCCCc1ccccc1)CCCc1ccccc1)CCCc1ccccc1 | 270 nM | 1380 nM | 160 nM | 160 nM | 160 nM |
| NCCCNCCCCNCCCNCCCc1ccccc1 |  | 37600 nM |  |  |  |
| c1ccc(CCCNCCCN(CCCCN(CCCc2ccccc2)CCCN(CCCc2ccccc2)CCCc2ccccc2)CCCc2ccccc2)cc1 | 3050 nM | 151 nM | 2200 nM | 3350 nM | 5500 nM |
| c1ccc(CCCN(CCCCN(CCCc2ccccc2)CCCN(CCCc2ccccc2)CCCc2ccccc2)CCCN(CCCc2ccccc2)CCCc2ccccc2)cc1 | 22000 nM | 10300 nM | 30500 nM | 35000 nM | 24000 nM |
| c1ccc(CCCNCCCNCCCCNCCCNCCCc2ccccc2)cc1 | 810 nM | 12300 nM | 1800 nM | 1500 nM | 2200 nM |
